Measured values from ChEMBL document CHEMBL1154385, “(4-Piperidinyl)-piperazine: a new platform for acetyl-CoA carboxylase inhibitors” (Bioorg Med Chem Lett, 2009).

Key:
Acetyl-CoA carboxylase = Acetyl-CoA carboxylase (Homo sapiens, UniProt Q13085+O00763); test: Inhibition of partially purified human liver ACC1/2
[1] = Cmax in Sprague-Dawley rat at 10 mg/kg, po; type: ADME, organism-based; parameters: dose 10 mg/kg, route oral; conditions: in vivo
Summary of the method: (§1)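 Male Sprague-Dawley rats given a single oral dose of 10 mg/kg; plasma exposure parameters taken from the plasma profile.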

Acetyl-CoA carboxylase 2 = Acetyl-CoA carboxylase 2 (Homo sapiens, UniProt O00763); test: Inhibition of human recombinant ACC2
Sequence of Acetyl-CoA carboxylase 2 (O00763 whole entry): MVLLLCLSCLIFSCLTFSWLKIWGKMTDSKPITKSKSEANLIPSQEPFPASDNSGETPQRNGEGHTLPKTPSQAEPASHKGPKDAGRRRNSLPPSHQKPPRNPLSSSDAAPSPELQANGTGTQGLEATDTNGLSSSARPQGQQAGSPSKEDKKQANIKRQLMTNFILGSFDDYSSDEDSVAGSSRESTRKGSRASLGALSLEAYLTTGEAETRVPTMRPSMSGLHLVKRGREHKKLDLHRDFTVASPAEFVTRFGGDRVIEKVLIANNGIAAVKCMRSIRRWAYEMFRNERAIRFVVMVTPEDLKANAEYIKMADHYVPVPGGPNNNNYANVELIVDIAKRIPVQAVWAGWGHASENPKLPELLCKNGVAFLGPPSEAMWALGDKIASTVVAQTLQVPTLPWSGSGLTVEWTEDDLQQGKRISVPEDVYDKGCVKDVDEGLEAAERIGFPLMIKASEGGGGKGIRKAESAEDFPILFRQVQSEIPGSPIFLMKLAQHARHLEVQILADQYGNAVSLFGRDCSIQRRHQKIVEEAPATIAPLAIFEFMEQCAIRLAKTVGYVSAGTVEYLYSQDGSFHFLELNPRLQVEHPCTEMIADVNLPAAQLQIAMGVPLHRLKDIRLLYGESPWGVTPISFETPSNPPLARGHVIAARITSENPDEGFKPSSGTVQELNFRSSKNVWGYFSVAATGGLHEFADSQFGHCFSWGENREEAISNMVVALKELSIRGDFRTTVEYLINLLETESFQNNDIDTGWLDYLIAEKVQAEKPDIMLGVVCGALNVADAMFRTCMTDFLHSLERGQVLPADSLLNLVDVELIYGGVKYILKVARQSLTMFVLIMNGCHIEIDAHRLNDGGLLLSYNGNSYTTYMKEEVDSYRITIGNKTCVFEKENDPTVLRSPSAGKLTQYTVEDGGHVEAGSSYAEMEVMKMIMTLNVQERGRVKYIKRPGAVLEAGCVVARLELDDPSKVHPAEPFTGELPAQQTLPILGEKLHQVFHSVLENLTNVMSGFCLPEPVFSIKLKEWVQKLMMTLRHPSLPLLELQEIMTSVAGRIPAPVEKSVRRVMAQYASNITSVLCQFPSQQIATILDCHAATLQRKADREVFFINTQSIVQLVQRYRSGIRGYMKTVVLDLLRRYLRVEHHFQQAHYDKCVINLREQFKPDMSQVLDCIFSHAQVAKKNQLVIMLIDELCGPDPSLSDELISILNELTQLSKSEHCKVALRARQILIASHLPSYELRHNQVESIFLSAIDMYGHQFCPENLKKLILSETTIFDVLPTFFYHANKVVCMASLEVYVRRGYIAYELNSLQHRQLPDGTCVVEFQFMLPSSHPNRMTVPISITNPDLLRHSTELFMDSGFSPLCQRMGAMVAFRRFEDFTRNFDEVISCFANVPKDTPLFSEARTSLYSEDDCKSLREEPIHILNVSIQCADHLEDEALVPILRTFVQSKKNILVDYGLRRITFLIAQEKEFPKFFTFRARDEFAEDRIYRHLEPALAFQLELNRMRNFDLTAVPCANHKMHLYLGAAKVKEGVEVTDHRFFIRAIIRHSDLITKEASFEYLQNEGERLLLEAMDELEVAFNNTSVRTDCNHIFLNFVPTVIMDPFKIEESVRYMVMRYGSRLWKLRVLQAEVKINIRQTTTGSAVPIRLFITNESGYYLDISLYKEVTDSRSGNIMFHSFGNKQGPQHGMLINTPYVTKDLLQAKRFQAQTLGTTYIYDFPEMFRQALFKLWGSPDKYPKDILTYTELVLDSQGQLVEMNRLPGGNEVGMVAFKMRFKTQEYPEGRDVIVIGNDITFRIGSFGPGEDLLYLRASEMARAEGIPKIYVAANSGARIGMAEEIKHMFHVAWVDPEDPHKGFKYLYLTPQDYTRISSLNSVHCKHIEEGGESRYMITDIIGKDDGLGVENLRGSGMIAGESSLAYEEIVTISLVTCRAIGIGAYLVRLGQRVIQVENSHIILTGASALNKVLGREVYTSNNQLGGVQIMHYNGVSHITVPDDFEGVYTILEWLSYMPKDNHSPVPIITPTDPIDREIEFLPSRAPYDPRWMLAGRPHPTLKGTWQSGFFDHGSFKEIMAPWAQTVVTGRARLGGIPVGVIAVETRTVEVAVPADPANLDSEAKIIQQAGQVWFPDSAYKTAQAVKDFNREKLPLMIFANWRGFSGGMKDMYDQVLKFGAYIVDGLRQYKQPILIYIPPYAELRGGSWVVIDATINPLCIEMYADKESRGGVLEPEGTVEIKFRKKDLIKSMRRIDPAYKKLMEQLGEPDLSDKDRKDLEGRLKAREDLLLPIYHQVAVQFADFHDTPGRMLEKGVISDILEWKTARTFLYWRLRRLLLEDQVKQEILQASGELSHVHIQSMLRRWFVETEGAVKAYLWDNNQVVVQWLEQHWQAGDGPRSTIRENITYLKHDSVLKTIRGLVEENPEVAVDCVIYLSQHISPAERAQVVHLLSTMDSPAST
Summary of the method: (§2)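 Recombinant human ACC1 and ACC2 enzymes; activity read as inhibition of malonyl-CoA synthesis.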

[2] = Tmax in Sprague-Dawley rat at 10 mg/kg, po; type: ADME, organism-based; parameters: dose 10 mg/kg, route oral; conditions: in vivo
Summary of the method: as §1

HepG2 [3] = test: Induction of fatty acid oxidation in human HepG2 cells after 48 hrs; type: functional, cell-based
Summary of the method: (§3)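 HepG2 cells. Fatty acid synthesis read as decreased [¹⁴C] acetate incorporation into cellular lipids, reported as IC₅₀. Fatty acid oxidation read as T₂O generated in the culture medium, reported as EC₅₀.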

HepG2 [4] = test: Inhibition of fatty acid synthesis in human HepG2 cells after 48 hrs; type: functional, cell-based; conditions: for IC50: Homo sapiens, HepG2, 48 h
Summary of the method: as §3

[5] = Metabolic stability in rat liver microsome assessed as drug remaining at 5 uM after 15 mins; type: ADME; conditions: liver microsomes, read-out: Activity
Summary of the method: (§4)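 Compound at 5 µM incubated at 37 °C for 15 min with 1 mg/mL human or rat liver microsomes. Cofactors: 1.5 mM glucose-6-phosphate, 0.16 mM NADP, 1 U/mL glucose-6-phosphate dehydrogenase. Medium: 250 mM phosphate buffer, 2.4 mM MgCl₂, 69 mM KCl. Compound measured by LC–MS/MS at 0 and 15 min; % remaining reported.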

[6] = Metabolic stability in human liver microsome assessed as drug remaining at 5 uM after 15 mins; type: ADME; conditions: liver microsomes, read-out: Activity
Summary of the method: as §4

Acetyl-CoA carboxylase 1 = Acetyl-CoA carboxylase 1 (Homo sapiens, UniProt Q13085); test: Inhibition of human recombinant ACC1
Summary of the method: as §2

[7] = AUC in Sprague-Dawley rat at 10 mg/kg, po; type: ADME, organism-based; parameters: dose 10 mg/kg, route oral; conditions: plasma
Summary of the method: as §1

Row | IC50 (Acetyl-CoA carboxylase) [nM] | Compound | other results
1 | 60 | Cc1cc(C(=O)N2CCC(N3CCN(C(=O)c4c5ccccc5cc5ccccc45)CC3)CC2)c(C)o1 | 
2 | 76 | CC(=O)N1CCC(C(=O)N2CCC(N3CCN(C(=O)c4cc(-c5ccc(C)cc5)nc(-c5ccc(C)cc5)c4)CC3)CC2)CC1 | Cmax [1]: 107 ng/mL; IC50 (Acetyl-CoA carboxylase 2): 23 nM; Tmax [2]: 4 h; Activity (HepG2 [3]): 176%; EC50 (HepG2 [3]; Homo sapiens, HepG2, 48 h): 580 nM; inhibition (INH) (HepG2 [4]): 77%; IC50 (HepG2 [4]): 340 nM; remaining at 0.25 h, 5 µM [5]: 96%; remaining at 0.25 h, 5 µM [6]: 87%; IC50 (Acetyl-CoA carboxylase 1): 101 nM; AUC [7]: 1000 ng·h/mL
3 | 126 | CC(=O)N1CCC(C(=O)N2CCC(N3CCN(C(=O)c4cc(-c5ccccc5)nc(-c5ccccc5)c4)CC3)CC2)CC1 | Activity (HepG2 [3]): 148%; inhibition (INH) (HepG2 [4]): 72%
4 | 169 | CN(C)C(=O)N1CCC(C(=O)N2CCC(N3CCN(C(=O)c4cc(-c5ccccc5)nc(-c5ccccc5)c4)CC3)CC2)CC1 | 
5 | 116 | O=C(c1c2ccccc2cc2ccccc12)N1CCC(N2CCC[C@@H](C(=O)N3CCOCC3)C2)CC1 | IC50 (Acetyl-CoA carboxylase 2): 194 nM; IC50 (HepG2 [4]): 840 nM; remaining at 0.25 h, 5 µM [6]: 52%; IC50 (Acetyl-CoA carboxylase 1): 456 nM
6 | 184 | CC(=O)N1CCC(C(=O)N2CCC(N3CCN(C(=O)c4cc(-c5ccccc5)nc(-c5ccc(F)cc5)c4)CC3)CC2)CC1 | 
7 | 151 | NC(=O)N1CCC(C(=O)N2CCC(N3CCN(C(=O)c4cc(-c5ccccc5)nc(-c5ccccc5)c4)CC3)CC2)CC1 | 
8 | 121 | O=C(c1c2ccccc2cc2ccccc12)N1CCN(C2CCN(C(=O)N3CCCCC3)CC2)CC1 | 
9 | 68 | COc1ccc(-c2cc(C(=O)N3CCN(C4CCN(C(=O)C5CCN(C(C)=O)CC5)CC4)CC3)cc(-c3ccc(OC)cc3)n2)cc1 | Activity (HepG2 [3]): 167%; inhibition (INH) (HepG2 [4]): 77%
10 | 67 | CC(=O)N1CCC(C(=O)N2CCC(N3CCN(C(=O)c4cc(-c5ccc(C(N)=O)cc5)nc(-c5ccc(C(N)=O)cc5)c4)CC3)CC2)CC1 | Activity (HepG2 [3]): 135%
11 | 95 | CNC(=O)N1CCC(C(=O)N2CCC(N3CCN(C(=O)c4cc(-c5ccccc5)nc(-c5ccccc5)c4)CC3)CC2)CC1 | 
12 | 32 | CC(=O)N1CCC(C(=O)N2CCC(N3CCN(C(=O)c4cc(-c5ccc(CO)cc5)nc(-c5ccc(CO)cc5)c4)CC3)CC2)CC1 | Activity (HepG2 [3]): 120%
13 | 131 | CC(=O)N1CCC(C(=O)N2CCC(N3CCN(C(=O)c4cc(-c5cccc(F)c5)nc(-c5cccc(F)c5)c4)CC3)CC2)CC1 | 
14 | 66 | O=C(c1ccccc1)N1CCC(N2CCN(C(=O)c3c4ccccc4cc4ccccc34)CC2)CC1 | 
15 | 239 | O=C(c1c2ccccc2cc2ccccc12)N1CCN(C2CCN(C(=O)N3CCOCC3)CC2)CC1 | 
16 | 244 | O=C(c1cc(-c2ccccc2)nc(-c2ccccc2)c1)N1CCN(C2CCN(C(=O)C3CCCCC3)CC2)CC1 | 
17 | 434 | O=C(c1cc(-c2ccccc2)nc(-c2ccccc2)c1)N1CCN(C2CCN(C(=O)N3CCCCC3)CC2)CC1 | 

Row | IC50 (Acetyl-CoA carboxylase) [nM] | Compound | other results
18 | 95 | O=C(c1c2ccccc2cc2ccccc12)N1CCN(C2CCN(C(=O)C3CCCC3)CC2)CC1 | 
19 | 169 | COCC(=O)N1CCC(C(=O)N2CCC(N3CCN(C(=O)c4cc(-c5ccccc5)nc(-c5ccccc5)c4)CC3)CC2)CC1 | 
20 | 91 | O=C(c1c2ccccc2cc2ccccc12)N1CCN(C2CCN(C(=O)C3CCCCC3)CC2)CC1 | 
21 | 411 | CC(C)OC(=O)N1CCC(C(=O)N2CCC(N3CCN(C(=O)c4cc(-c5ccccc5)nc(-c5ccccc5)c4)CC3)CC2)CC1 | 
22 | 102 | O=C(CO)N1CCC(C(=O)N2CCC(N3CCN(C(=O)c4cc(-c5ccccc5)nc(-c5ccccc5)c4)CC3)CC2)CC1 | 
23 | 693 | O=C(c1ccccc1)N1CCC(N2CCN(C(=O)c3cc(-c4ccccc4)nc(-c4ccccc4)c3)CC2)CC1 | 
24 | 115 | CCC(=O)N1CCC(C(=O)N2CCC(N3CCN(C(=O)c4cc(-c5ccccc5)nc(-c5ccccc5)c4)CC3)CC2)CC1 | 
25 | 73 | CC(=O)N1CCC(C(=O)N2CCC(N3CCN(C(=O)c4cc(-c5cccc(C(N)=O)c5)nc(-c5cccc(C(N)=O)c5)c4)CC3)CC2)CC1 | Activity (HepG2 [3]): 94%
26 | 155 | CO[C@H]1CC[C@H](C(=O)N2CCC(N3CCN(C(=O)c4cc(-c5ccccc5)nc(-c5ccccc5)c4)CC3)CC2)CC1 | 
27 | 161 | O=C(c1ccco1)N1CCC(N2CCN(C(=O)c3c4ccccc4cc4ccccc34)CC2)CC1 | 
28 | 869 | O=C(c1cc(-c2ccccc2)nc(-c2ccccc2)c1)N1CCN(C2CCN(C(=O)N3CCOCC3)CC2)CC1 | 
29 | 157 | Cc1cc(C(=O)N2CCC(N3CCN(C(=O)c4cc(-c5ccccc5)nc(-c5ccccc5)c4)CC3)CC2)c(C)o1 | 
30 | 248 | CS(=O)(=O)N1CCC(C(=O)N2CCC(N3CCN(C(=O)c4cc(-c5ccccc5)nc(-c5ccccc5)c4)CC3)CC2)CC1 | 
31 | 290 | O=C(c1ccccc1)N1CCC(C(=O)N2CCC(N3CCN(C(=O)c4cc(-c5ccccc5)nc(-c5ccccc5)c4)CC3)CC2)CC1 | 
32 | 2112 | O=C(Cc1ccccc1)N1CCC(N2CCN(C(=O)c3c4ccccc4cc4ccccc34)CC2)CC1 | 
33 | 52 | CC(=O)N1CCC(C(=O)N2CCC(N3CCN(C(=O)c4cc(-c5ccc(O)cc5)nc(-c5ccc(O)cc5)c4)CC3)CC2)CC1 | Activity (HepG2 [3]): 123%; inhibition (INH) (HepG2 [4]): 29%
34 | 102 | COC(=O)N1CCC(C(=O)N2CCC(N3CCN(C(=O)c4cc(-c5ccccc5)nc(-c5ccccc5)c4)CC3)CC2)CC1 | 
